Source: ChEMBL document CHEMBL3352164, “Discovery of N-(2,4-di-tert-butyl-5-hydroxyphenyl)-4-oxo-1,4-dihydroquinoline-3-carboxamide (VX-770, ivacaftor), a potent and orally bioavailable CFTR potentiator” (J Med Chem, 2014)

Key:
[1] = test system: Cystic fibrosis transmembrane conductance regulator (Homo sapiens), P13569 [F508del]; assay: Potentiation of human CFTR F508del mutant expressed in mouse NIH-3T3 cells at 30 uM after 30 mins by fluorescent voltage sensing optical assay relative to VRT-532; type: cell-based; details: NIH3T3
Sequence of Cystic fibrosis transmembrane conductance regulator (Homo sapiens), P13569 [F508del] (P13569 as listed by the source): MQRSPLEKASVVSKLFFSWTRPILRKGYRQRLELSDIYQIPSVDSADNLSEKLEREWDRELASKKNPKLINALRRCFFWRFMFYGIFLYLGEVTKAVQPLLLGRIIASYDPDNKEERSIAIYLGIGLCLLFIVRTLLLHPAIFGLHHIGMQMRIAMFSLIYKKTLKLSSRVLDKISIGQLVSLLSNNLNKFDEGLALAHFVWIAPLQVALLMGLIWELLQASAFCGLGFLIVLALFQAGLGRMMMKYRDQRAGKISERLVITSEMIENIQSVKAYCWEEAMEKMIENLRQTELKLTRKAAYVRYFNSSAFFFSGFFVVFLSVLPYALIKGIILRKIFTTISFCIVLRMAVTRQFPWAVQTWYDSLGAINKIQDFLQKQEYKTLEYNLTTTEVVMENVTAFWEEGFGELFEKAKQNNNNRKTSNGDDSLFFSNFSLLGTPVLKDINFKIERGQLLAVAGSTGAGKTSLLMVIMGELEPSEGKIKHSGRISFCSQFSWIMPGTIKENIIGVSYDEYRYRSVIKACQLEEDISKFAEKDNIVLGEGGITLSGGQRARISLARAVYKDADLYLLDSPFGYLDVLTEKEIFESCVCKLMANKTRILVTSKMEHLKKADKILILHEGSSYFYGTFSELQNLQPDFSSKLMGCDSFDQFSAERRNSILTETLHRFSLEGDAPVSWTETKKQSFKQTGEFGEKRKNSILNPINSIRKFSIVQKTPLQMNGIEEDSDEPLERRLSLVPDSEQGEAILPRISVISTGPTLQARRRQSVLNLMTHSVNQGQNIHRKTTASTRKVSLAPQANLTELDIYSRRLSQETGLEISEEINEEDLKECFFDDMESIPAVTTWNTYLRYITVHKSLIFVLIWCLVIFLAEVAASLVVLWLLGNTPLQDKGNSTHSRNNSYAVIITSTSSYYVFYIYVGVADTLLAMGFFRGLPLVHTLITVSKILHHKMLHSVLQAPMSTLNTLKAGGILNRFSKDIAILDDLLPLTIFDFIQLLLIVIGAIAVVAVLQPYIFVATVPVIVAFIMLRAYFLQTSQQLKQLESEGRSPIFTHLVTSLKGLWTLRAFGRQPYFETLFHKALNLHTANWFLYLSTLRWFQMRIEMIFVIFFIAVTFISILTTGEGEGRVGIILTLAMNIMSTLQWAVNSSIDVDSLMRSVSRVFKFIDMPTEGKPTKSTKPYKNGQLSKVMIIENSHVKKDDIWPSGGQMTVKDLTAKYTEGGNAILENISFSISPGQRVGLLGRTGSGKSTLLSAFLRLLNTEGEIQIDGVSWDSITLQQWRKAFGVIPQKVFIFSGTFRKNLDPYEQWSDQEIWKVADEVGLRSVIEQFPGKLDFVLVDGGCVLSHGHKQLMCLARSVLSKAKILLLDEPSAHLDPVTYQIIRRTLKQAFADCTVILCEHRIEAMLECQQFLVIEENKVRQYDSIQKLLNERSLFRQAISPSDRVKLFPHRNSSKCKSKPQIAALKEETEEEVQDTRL
Summary of the method: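 Same F508del-CFTR NIH-3T3 membrane-potential assay: 27 °C correction for 16–24 h, dye plus compound for 30 min at room temperature, then forskolin in Cl−-free bath. Compounds below 50% activity at 30 μM were not titrated. Their response at 30 μM is given as % of VRT-532.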

[2] = molecular target: Cystic fibrosis transmembrane conductance regulator (Homo sapiens, UniProt P13569, F508DEL); assay: Potentiation of human CFTR F508del mutant expressed in mouse NIH-3T3 cells after 30 mins by fluorescent voltage sensing optical assay; type: cell-based, NIH3T3
Sequence of Cystic fibrosis transmembrane conductance regulator (P13569 as listed by the source): as above
Summary of the method: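 NIH-3T3 fibroblasts stably expressing human F508del-CFTR were held 16–24 h at 27 °C to correct misfolding. Cells were washed in NaCl/HEPES bath, pH 7.4, then loaded with voltage-sensing dyes plus compound for 30 min at room temperature. Cl−-free bath with forskolin was added once, and membrane potential change was read by fluorescence. EC50 is mean ± SD of at least three determinations.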

[3] = Clearance in Cynomolgus monkey at 0.8 mg/kg, iv; type: ADME, organism-based, Macaca fascicularis; set-up: dose 0.8 mg/kg, route intravenous; details: in vivo
Summary of the method: (§1)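 Animals (n = 3/group; male mouse, Sprague-Dawley rat, beagle dog, cynomolgus monkey) got a single iv dose in dimethyl isosorbide/ethanol/PEG400/D5W (10%/15%/35%/40%) at 1 mL/kg. Heparinized blood was drawn via an indwelling carotid cannula from predose to 48 h. Plasma was assayed by LC/MS/MS (LLOQ 1 ng/mL, linear 1–2500 ng/mL). Parameters came from noncompartmental analysis of mean profiles using measured doses.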

Canis familiaris [4] = assay: AUC (0 to infinity) in beagle dog at 3.8 mg/kg, po; details: in vivo
[5] = Clearance in mouse at 3 mg/kg, iv; type: ADME, organism-based; set-up: dose 3 mg/kg, route intravenous; details: in vivo; summary of the method: as §1
[6] = Volume of distribution at steady state in beagle dog at 0.9 mg/kg, iv; type: ADME, organism-based, Canis lupus familiaris; set-up: dose 0.9 mg/kg, route intravenous; details: in vivo, read-out: Vdss; summary of the method: as §1
[7] = Volume of distribution at steady state in mouse at 3 mg/kg, iv; type: ADME, organism-based; set-up: dose 3 mg/kg, route intravenous; details: in vivo, read-out: Vdss; summary of the method: as §1
Canis familiaris [8] = assay: Oral bioavailability in beagle dog at 3.8 mg/kg; details: in vivo
[9] = Half life in Cynomolgus monkey at 0.8 mg/kg, iv; type: ADME, organism-based, Macaca fascicularis; set-up: dose 0.8 mg/kg, route intravenous; details: in vivo; summary of the method: as §1
[10] = Volume of distribution at steady state in Cynomolgus monkey at 0.8 mg/kg, iv; type: ADME, organism-based, Macaca fascicularis; set-up: dose 0.8 mg/kg, route intravenous; details: in vivo, read-out: Vdss; summary of the method: as §1
[11] = AUC (0 to infinity) in Sprague-Dawley rat at 3 mg/kg, po; type: ADME, organism-based; set-up: time infinity, dose 3 mg/kg, route oral; details: plasma
Summary of the method: (§2)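 Single oral dose, n = 3/group. Heparinized carotid-cannula blood was sampled at predose, 0.25, 0.5, 1, 1.5, 2, 4, 8, 12 and 24 h. Plasma levels were measured by LC/MS/MS (LLOQ 1 ng/mL). AUC and bioavailability were derived by noncompartmental analysis of mean concentration–time profiles against the iv arm.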

Cytochrome P450 2E1 = Cytochrome P450 2E1 (Homo sapiens, UniProt P05181); assay: Inhibition of CYP2E1 (unknown origin); type: ADME
Sequence of Cytochrome P450 2E1 (P05181 whole entry): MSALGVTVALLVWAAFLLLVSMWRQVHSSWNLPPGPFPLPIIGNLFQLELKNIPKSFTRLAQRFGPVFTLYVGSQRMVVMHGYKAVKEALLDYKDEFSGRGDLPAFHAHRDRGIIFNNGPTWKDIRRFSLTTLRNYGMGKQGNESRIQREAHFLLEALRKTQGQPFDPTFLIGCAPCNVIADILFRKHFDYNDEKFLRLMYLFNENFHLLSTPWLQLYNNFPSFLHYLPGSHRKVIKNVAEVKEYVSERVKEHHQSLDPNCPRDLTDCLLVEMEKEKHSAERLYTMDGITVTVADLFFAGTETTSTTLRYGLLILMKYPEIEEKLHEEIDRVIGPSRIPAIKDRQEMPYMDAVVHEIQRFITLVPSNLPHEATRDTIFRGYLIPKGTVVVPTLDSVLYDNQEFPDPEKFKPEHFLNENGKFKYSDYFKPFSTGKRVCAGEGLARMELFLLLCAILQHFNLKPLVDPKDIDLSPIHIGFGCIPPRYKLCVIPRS

[12] = Half life in mouse at 3 mg/kg, iv; type: ADME, organism-based; set-up: dose 3 mg/kg, route intravenous; details: in vivo; summary of the method: as §1
[13] = Half life in beagle dog at 0.9 mg/kg, iv; type: ADME, organism-based, Canis lupus familiaris; set-up: dose 0.9 mg/kg, route intravenous; details: in vivo; summary of the method: as §1
[14] = Clearance in beagle dog at 1 mg/kg, iv; type: ADME, organism-based, Canis lupus familiaris; set-up: dose 1 mg/kg, route intravenous; details: in vivo; summary of the method: as §1
[15] = Half life in beagle dog at 1 mg/kg, iv; type: ADME, organism-based, Canis lupus familiaris; set-up: dose 1 mg/kg, route intravenous; details: in vivo; summary of the method: as §1
[16] = Binding affinity to ligand-gated chloride channel (unknown origin); set-up: species or system Homo sapiens
[17] = Clearance in Sprague-Dawley rat at 2.5 mg/kg, iv; type: ADME, organism-based; set-up: dose 2.5 mg/kg, route intravenous; details: in vivo; summary of the method: as §1
[18] = Oral bioavailability in Sprague-Dawley rat at 2.5 mg/kg; type: ADME, organism-based; details: in vivo; summary of the method: as §2
[19] = Half life in Sprague-Dawley rat at 2.5 mg/kg, iv; type: ADME, organism-based; set-up: dose 2.5 mg/kg, route intravenous; details: in vivo; summary of the method: as §1
[20] = molecular target: GABA-A receptor; benzodiazepine site (Homo sapiens); assay: Binding affinity to GABAA receptor (unknown origin)
[21] = Volume of distribution at steady state in Sprague-Dawley rat at 2.5 mg/kg, iv; type: ADME, organism-based; set-up: dose 2.5 mg/kg, route intravenous; details: in vivo, read-out: Vdss; summary of the method: as §1
[22] = Volume of distribution at steady state in beagle dog at 1 mg/kg, iv; type: ADME, organism-based, Canis lupus familiaris; set-up: dose 1 mg/kg, route intravenous; details: in vivo, read-out: Vdss; summary of the method: as §1

O=C(Nc1ccc2nc[nH]c2c1)c1c[nH]c2ccccc2c1=O
Activity [1]: 12%

O=C(c1cnc2ccccc2c1)N(Cc1ccccc1)Cc1ccccc1
EC50 [2]: 16000 nM

CC(C)(C)c1ccc(NC(=O)c2c[nH]c3ccccc3c2=O)cc1CN
Activity [1]: 20%

O=C(Nc1ccc2[nH]ccc2c1)c1c[nH]c2ccccc2c1=O
EC50 [2]: 6100 nM

CC(C)(C)c1cc(C(C)(C)C)c(NC(=O)c2c[nH]c3ccccc3c2=O)cc1O [IVACAFTOR]
clearance [3]: 7.4 mL/min/kg
AUC (Canis familiaris [4]): 13500 ng·h/mL
clearance [5]: 20 mL/min/kg
Vd [6]: 0.7 L/kg
Vd [7]: 2.8 L/kg
F (Canis familiaris [8]): 43%
half-life [9]: 6.7 h
Vd [10]: 2.2 L/kg
AUC(0-inf) [11]: 4800 ng·h/mL
IC50 (Cytochrome P450 2E1): > 20000 nM
half-life [12]: 1.3 h
half-life [13]: 13 h
EC50 [2]: 3 nM

CC(C)(C)c1ccc(NC(=O)c2c[nH]c3ccccc3c2=O)cc1C(=O)O
Activity [1]: 13%

O=C1Cc2ccc(NC(=O)c3c[nH]c4ccccc4c3=O)cc2N1
Activity [1]: 21%

CC(C)(C)c1ccc(NC(=O)c2c[nH]c3ccccc3c2=O)cc1S(N)(=O)=O
EC50 [2]: 5100 nM

CCCc1ccc(NC(=O)c2c[nH]c3ccccc3c2=O)cc1N
EC50 [2]: 400 nM

CC(C)c1ccc(NC(=O)c2c[nH]c3ccccc3c2=O)cc1
EC50 [2]: 200 nM

CC(C)c1ccccc1NC(=O)c1c[nH]c2ccccc2c1=O
EC50 [2]: 200 nM

CC(C)(C)c1ccc(NC(=O)c2c[nH]c3ccccc3c2=O)cc1CO
EC50 [2]: 100 nM

O=C(c1cnc2ccccn2c1=O)N(Cc1ccccc1)Cc1ccccc1
Activity [1]: 10%

CCc1ccc(NC(=O)c2c[nH]c3ccccc3c2=O)cc1
EC50 [2]: 800 nM

O=C(Nc1ccc2cc[nH]c2c1)c1c[nH]c2ccccc2c1=O
clearance [14]: 17 mL/min/kg
half-life [15]: 0.9 h
IC50 [16]: 100 nM
clearance [17]: 28 mL/min/kg
bioavailability [18]: 11%
half-life [19]: 1.3 h
IC50 [20]: 100 nM
Vd [21]: 2.4 L/kg
Vd [22]: 1.6 L/kg
EC50 [2]: 100 nM

CCc1cc2cc[nH]c2cc1NC(=O)c1c[nH]c2ccccc2c1=O
EC50 [2]: 20 nM

O=C(c1ccc2ccccc2c1O)N(Cc1ccccc1)Cc1ccccc1
EC50 [2]: 3500 nM

CC(C)(C)c1cc(C(F)(F)F)c(NC(=O)c2c[nH]c3ccccc3c2=O)cc1O
EC50 [2]: 3 nM

Cc1ccc(NC(=O)c2c[nH]c3ccccc3c2=O)cc1N
EC50 [2]: 6000 nM

CCc1cccc(CC)c1NC(=O)c1c[nH]c2ccccc2c1=O
EC50 [2]: 1500 nM

O=C(Nc1ccc2cn[nH]c2c1)c1c[nH]c2ccccc2c1=O
EC50 [2]: 5600 nM

N#CCc1ccccc1NC(=O)c1c[nH]c2ccccc2c1=O
EC50 [2]: 8500 nM

Cn1ccc2ccc(NC(=O)c3c[nH]c4ccccc4c3=O)cc21
EC50 [2]: 6400 nM

Cn1cc(C(=O)N(Cc2ccccc2)Cc2ccccc2)c(=O)c2ccccc21
Activity [1]: 37%
